Measurements from different studies.
Protocols differ between the studies behind these lines.
Effect on: cell growth or viability

O=C(Nc1ccc(Cl)cc1)C1CCCN(C(=O)c2cc(C(F)(F)F)cc(C(F)(F)F)c2)C1 (racemic)  viability (OCI-Ly1; ATP luminescence; 0.1 µM; 5 days): 191%
CCCCCCCCCCCCCCCCCCOc1cccc(CC(=O)OCC[N+]2(C)CCCC2)c1  inhibition (HOP-62; SRB; 10 µM): 9.94%
COC(=O)CNC(=O)C(=O)OC  viability (OCI-Ly1; ATP luminescence; 0.1 µM; 5 days): 198%
NCCNC(=O)c1ccc(-c2nc3ccc4[nH]ncc4c3c3c2CCCC3)cc1  GI50 (K562; resazurin; 72 h): 6.1 µM
O=C(Nc1ccc(C2CCCCC2)cc1)[C@H]1O[C@H](O[C@@H]2[C@@H](OCc3ccc4ccccc4c3)[C@H](O[C@H]3O[C@H](CNS(=O)(=O)O)[C@@H](OCc4ccc5ccccc5c4)C[C@H]3NS(=O)(=O)O)[C@@H](NS(=O)(=O)O)C[C@H]2NS(=O)(=O)O)[C@H](OCc2ccc3ccccc3c2)[C@@H](NS(=O)(=O)O)[C@@H]1OCc1ccc2ccccc2c1  viability (4T1; CCK-8; 120 µM; 48 h): 5 to 10%
CCCCCCCCCCCCCCCCCCOc1cccc(CC(=O)OCC[N+](C)(C)C)c1  inhibition (HOP-62; SRB; 10 µM): 3.94%
O=C(NCC1CC1)c1ccc(-c2nc3ccc4[nH]ncc4c3c3c2CCCC3)cc1  GI50 (K562; resazurin; 72 h): > 10 µM
O=C(CCCCCCSc1ccc2ccccc2c1)NO  viability (OCI-Ly1; ATP luminescence; 0.1 µM; 5 days): 194%
Cc1n[nH]c2ccc3nc(-c4ccc(C(=O)NCCN(C)C)cc4F)c4c(c3c12)CCCCC4  GI50 (K562; resazurin; 72 h): 2 µM
CCCCCCCCCCCCCCCCCCOc1cccc(CC(=O)OCCC[N+](C)(C)C)c1  inhibition (HOP-62; SRB; 10 µM): 15.9%
O=C(/C=C/c1cccc(C(=O)NO)c1)NO  viability (OCI-Ly1; ATP luminescence; 0.1 µM; 5 days): 181%
CN(C)CCNC(=O)c1ccc(-c2nc3ccc4[nH]ncc4c3c3c2CCCC3)cc1  GI50 (K562; resazurin; 72 h): 1.3 µM
CCCCCCCCCCCCCCCCCCOc1ccccc1CC(=O)OCC[N+](CC)(CC)CC  inhibition (HOP-62; SRB; 10 µM): 59%
Cc1n[nH]c2ccc3nc(-c4ccc(C(=O)NCCN5CCCC5)cc4)c4c(c3c12)CCCC4  GI50 (K562; resazurin; 72 h): 2.3 µM
CC(=O)OC[C@H]1O[C@@H](n2cnc(N)nc2=O)[C@H](OC(C)=O)[C@@H]1OC(C)=O  viability (OCI-Ly1; ATP luminescence; 0.5 µM; 5 days): 169%
